Results published in ChEMBL document CHEMBL2346649, “Novel pseudopeptides incorporating a benzodiazepine-based turn mimetic--targeting Mycobacterium tuberculosis ribonucleotide reductase” (Bioorg Med Chem, 2013).

Assays:
[1] = biological target: T1, Ribonucleoside-diphosphate reductase subunit alpha (Mycobacterium tuberculosis, UniProt P9WH75); assay: Displacement of Dansyl-Gly-Ser-Gly-Glu-Asp-Asp-Asp-Trp-Asp-Phe from C-terminal R1 subunit of Mycobacterium tuberculosis ribonucleotide reductase by fluorescence polarization assay
T1 sequence (P9WH75 whole entry): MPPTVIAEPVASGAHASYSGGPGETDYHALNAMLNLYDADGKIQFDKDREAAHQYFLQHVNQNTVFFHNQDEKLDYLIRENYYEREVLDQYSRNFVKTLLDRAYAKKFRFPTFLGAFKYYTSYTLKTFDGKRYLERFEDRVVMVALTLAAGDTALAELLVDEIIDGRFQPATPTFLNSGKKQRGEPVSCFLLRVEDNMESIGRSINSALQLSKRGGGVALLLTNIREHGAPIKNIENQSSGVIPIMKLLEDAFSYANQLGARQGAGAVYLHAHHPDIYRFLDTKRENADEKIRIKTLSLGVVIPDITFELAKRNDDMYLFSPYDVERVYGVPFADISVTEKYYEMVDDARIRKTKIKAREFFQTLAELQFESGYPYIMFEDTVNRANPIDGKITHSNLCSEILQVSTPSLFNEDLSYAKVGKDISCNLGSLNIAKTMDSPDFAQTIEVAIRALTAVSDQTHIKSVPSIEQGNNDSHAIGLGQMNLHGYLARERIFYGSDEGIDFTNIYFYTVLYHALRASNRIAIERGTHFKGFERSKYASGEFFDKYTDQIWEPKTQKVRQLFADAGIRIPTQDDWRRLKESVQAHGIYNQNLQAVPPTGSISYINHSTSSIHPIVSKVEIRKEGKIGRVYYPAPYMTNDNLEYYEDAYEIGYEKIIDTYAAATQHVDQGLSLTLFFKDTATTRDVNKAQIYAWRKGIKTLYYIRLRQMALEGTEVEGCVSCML
Summary of the method: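 Competitive fluorescence polarization: compounds compete with a fluorescent probe carrying the R2 C-terminal sequence for binding to M. tuberculosis R1, and dissociation constants (KD2) are derived. Compound stocks are 5–25 mM in 100% DMSO.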

[2] = Inhibition of Mycobacterium tuberculosis ribonucleotide reductase by [3H]CDP assay
Summary of the method: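 CDP reduction is read as cpm. IC50 is the concentration giving a 50% cpm reduction, averaged from three separate experiments with standard deviation.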

Row | Molecule | Kd [1] [µM] | IC50 [2] [µM]
1 | O=C(O)C[C@H](NC(=O)OCC1c2ccccc2-c2ccccc21)C(=O)Nc1cccc2c1N[C@@H](Cc1c[nH]c3ccccc13)C(=O)N(CC(=O)N[C@@H](Cc1ccccc1)C(=O)O)C2 | 1.6 | 
2 | CC(=O)N[C@@H](CC(=O)O)C(=O)Nc1cccc2c1N[C@@H](Cc1c[nH]c3ccccc13)C(=O)N(CC(=O)N[C@@H](Cc1ccccc1)C(=O)O)C2 | > 150 | 
3 | CC(=O)N[C@@H](CCC(=O)O)C(=O)N[C@@H](CC(=O)O)C(=O)N[C@@H](CC(=O)O)C(=O)N[C@@H](CC(=O)O)C(=O)Nc1cccc2c1N[C@@H](Cc1c[nH]c3ccccc13)C(=O)N(CC(=O)N[C@@H](Cc1ccccc1)C(=O)O)C2 | 27 | 64
4 | CC(=O)N[C@@H](CCC(=O)O)C(=O)N[C@@H](CC(=O)O)C(=O)N[C@@H](CC(=O)O)C(=O)Nc1cccc2c1N[C@@H](Cc1c[nH]c3ccccc13)C(=O)N(CC(=O)N[C@@H](Cc1ccccc1)C(=O)O)C2 | 81 | 
5 | O=C(O)CN1Cc2cccc(NC(=O)OCC3c4ccccc4-c4ccccc43)c2N[C@@H](Cc2c[nH]c3ccccc23)C1=O | 8.1 | 24
6 | O=C(Nc1cccc2c1N[C@@H](Cc1c[nH]c3ccccc13)C(=O)N(CCO)C2)OCC1c2ccccc2-c2ccccc21 | 26 | 171
7 | Ac-EDDDWDF-OH | 8.3 | 20
